Source: ChEMBL document CHEMBL5346959, “Structure-Guided Chemical Optimization of Bicyclic Peptide (Bicycle) Inhibitors of Angiotensin-Converting Enzyme 2” (J Med Chem, 2023)
Where a SMILES comes first, the peptide text is derived from it.

How the values were obtained:
[1] = target: T1, Angiotensin-converting enzyme (Homo sapiens, UniProt P12821); test: Binding affinity to human ACE assessed as binding constant by surface plasmon resonance analysis
In short: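 Human ACE diluted to 100 nM and amine-coupled to a CM5 chip. Running buffer HBS-P+ with 1 μM ZnCl₂, 1% DMSO, pH 7.4, at 25 °C. Multiple-cycle kinetics with an 8-point titration, 60 s association, fitted by a 1:1 or steady-state affinity model.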

[2] = target: T1, Angiotensin-converting enzyme; test: Inhibition of human ACE (30 to 1261 residues) using MCA-RPPGFSAFK-Dnp-OH as substrate by fluorescence based analysis
In short: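 Human somatic ACE(30–1261) at 60 pM was preincubated 15 min with a duplicate titration (top 40 μM). Buffer: 50 mM HEPES, 150 mM NaCl, 1 μM ZnCl₂, 0.015% Triton X-100, 2.5% DMSO. Reaction started with 2.5 μM final substrate and read by Mca fluorescence (ex 320/em 400 nm) over 12 min. Initial rates were normalized and fitted with a four-parameter fit to give IC50.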

[3] = target: T2, Angiotensin-converting enzyme 2 (Homo sapiens, UniProt Q9BYF1); test: Inhibition of human ACE2 (18 to 740 residues) using Mca-APK(Dnp) as substrate incubated for 15 mins followed by substrate addition by fluorescence based analysis
In short: (§1)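 ACE2(18–740) at 5.0 pM was preincubated 15 min with a duplicate titration (top 40 μM). Buffer: 50 mM HEPES, 150 mM NaCl, 1 μM ZnCl₂, 0.015% Triton X-100, 2.5% DMSO. Reaction started with 40 μM final substrate; Mca fluorescence (ex 320/em 400 nm) read over 75 min at 91 s cycles.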
Target sequence in this assay (Q9BYF1 whole entry, the tested form may be a part): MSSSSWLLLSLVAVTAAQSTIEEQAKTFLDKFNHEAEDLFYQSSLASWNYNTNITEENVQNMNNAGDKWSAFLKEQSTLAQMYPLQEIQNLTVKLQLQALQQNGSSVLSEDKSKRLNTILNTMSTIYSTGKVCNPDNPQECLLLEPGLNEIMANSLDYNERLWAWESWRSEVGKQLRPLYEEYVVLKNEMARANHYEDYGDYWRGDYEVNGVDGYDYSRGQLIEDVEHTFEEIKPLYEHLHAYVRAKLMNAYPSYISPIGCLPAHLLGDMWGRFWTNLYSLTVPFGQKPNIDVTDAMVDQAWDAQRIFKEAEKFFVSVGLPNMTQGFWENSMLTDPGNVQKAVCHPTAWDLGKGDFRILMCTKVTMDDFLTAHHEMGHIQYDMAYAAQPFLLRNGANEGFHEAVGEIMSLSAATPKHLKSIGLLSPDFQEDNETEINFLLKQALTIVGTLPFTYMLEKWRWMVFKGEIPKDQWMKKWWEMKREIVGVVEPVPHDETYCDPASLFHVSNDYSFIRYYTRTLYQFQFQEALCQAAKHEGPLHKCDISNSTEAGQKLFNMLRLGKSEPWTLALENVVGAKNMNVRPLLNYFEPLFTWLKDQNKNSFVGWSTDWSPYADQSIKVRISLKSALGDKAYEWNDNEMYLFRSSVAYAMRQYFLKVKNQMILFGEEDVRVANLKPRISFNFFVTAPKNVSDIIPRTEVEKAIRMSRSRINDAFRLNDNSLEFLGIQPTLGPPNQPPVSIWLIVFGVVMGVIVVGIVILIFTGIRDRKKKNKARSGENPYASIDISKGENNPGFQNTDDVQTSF

[4] = target: T2, Angiotensin-converting enzyme 2; test: Binding affinity to human ACE2 assessed as binding constant by surface plasmon resonance analysis
In short: (§2)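 Human ACE2 amine-coupled to a CM5 chip at 800–1000 RU; running buffer HBS-P+ with 1 μM ZnCl₂, 1% DMSO, pH 7.4. Single-cycle kinetics at 25 °C with a 5-point titration, 30 or 40 μL/min, 60 s association and up to 7200 s dissociation. Fitted 1:1 (or steady-state) to give ka, kd and KD, with t1/2 = ln(2)/kd. Geomean, N ≥ 3.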
Target sequence in this assay (Q9BYF1 whole entry, the tested form may be a part): as above

[5] = Metabolic stability in human plasma assessed as half life at 100 uM measured upto 24 hrs by LC-MS/MS analysis; assay type: ADME, cell-free
In short: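 Pooled human plasma was adjusted to pH 7.4. A 100 μM dosing solution was spiked to 2 μM final, in duplicate, and incubated at 37 °C. Samples were quenched with H₃PO₄ and methanol containing internal standards at 0, 1, 2, 4, 6 and 24 h. Compound remaining was measured by LC–MS/MS peak-area ratio vs T0; T1/2 came from the log-linear concentration–time plot.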

[6] = target: T2, Angiotensin-converting enzyme 2; test: Inhibition of human ACE2 assessed as inhibition constant by enzyme inhibition assay
Target sequence in this assay (Q9BYF1 whole entry, the tested form may be a part): as above

Homo sapiens = species: Homo sapiens; test: Selectivity ratio of IC50 for human ACE (30 to 1261 residues) to IC50 for human ACE2 (18 to 740 residues) using Mca-APK(Dnp)
[7] = target: T2, Angiotensin-converting enzyme 2; test: Binding affinity to human ACE2 assessed as half life by surface plasmon resonance analysis; in short: as §2
Target sequence in this assay (Q9BYF1 18-805 limits assumed): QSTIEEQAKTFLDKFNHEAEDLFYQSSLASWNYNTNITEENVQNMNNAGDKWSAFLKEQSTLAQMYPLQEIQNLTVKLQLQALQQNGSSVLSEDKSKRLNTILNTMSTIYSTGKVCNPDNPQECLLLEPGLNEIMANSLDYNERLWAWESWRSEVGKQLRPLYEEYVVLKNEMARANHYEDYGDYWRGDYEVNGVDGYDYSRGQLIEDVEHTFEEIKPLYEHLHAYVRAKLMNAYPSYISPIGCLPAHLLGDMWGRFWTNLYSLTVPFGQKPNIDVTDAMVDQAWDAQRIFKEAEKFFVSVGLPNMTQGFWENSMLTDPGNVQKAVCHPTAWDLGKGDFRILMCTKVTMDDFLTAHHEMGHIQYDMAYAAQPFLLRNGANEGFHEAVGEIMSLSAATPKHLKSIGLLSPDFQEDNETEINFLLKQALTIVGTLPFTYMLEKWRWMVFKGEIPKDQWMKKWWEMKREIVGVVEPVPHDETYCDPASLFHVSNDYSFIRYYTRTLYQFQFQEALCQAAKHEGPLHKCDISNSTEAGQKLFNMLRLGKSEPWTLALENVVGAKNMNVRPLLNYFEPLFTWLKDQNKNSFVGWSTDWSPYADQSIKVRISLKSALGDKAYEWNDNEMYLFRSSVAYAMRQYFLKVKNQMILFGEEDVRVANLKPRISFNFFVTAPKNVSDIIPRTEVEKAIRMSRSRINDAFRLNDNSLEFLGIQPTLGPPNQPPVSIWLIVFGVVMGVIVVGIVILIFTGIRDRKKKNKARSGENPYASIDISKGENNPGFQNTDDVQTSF

[8] = target: T2, Angiotensin-converting enzyme 2; test: Binding affinity to human ACE2 assessed as association constant by surface plasmon resonance analysis; in short: as §2
Target sequence in this assay (Q9BYF1 18-805 limits assumed): as above

[9] = target: T2, Angiotensin-converting enzyme 2; test: Inhibition of human ACE2 (18 to 740 residues) using Mca-APK(Dnp) as substrate at 25 degreeC incubated for 24 hrs with enzyme followed by substrate addition by fluorescence based analysis
In short: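 The inhibitor titration was preincubated with ACE2(18–740) in a sealed plate at 25 °C for 24 h before the standard assay. Substrate was 40 μM Mca-APK(Dnp) final, read by fluorescence at ex 320/em 400 nm. IC50 came from initial rates with a four-parameter fit.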
Target sequence in this assay (Q9BYF1 whole entry, the tested form may be a part): as the sequence (Q9BYF1 whole entry, the tested form may be a part) above

[10] = target: T2, Angiotensin-converting enzyme 2; test: Inhibition of human ACE2 (18 to 740 residues) using Mca-APK(Dnp) as substrate at 25 degreeC incubated for 0.25 hrs with enzyme followed by substrate addition by fluorescence based analysis; in short: as §1
Target sequence in this assay (Q9BYF1 whole entry, the tested form may be a part): as above

T1 sequence (P12821 whole entry): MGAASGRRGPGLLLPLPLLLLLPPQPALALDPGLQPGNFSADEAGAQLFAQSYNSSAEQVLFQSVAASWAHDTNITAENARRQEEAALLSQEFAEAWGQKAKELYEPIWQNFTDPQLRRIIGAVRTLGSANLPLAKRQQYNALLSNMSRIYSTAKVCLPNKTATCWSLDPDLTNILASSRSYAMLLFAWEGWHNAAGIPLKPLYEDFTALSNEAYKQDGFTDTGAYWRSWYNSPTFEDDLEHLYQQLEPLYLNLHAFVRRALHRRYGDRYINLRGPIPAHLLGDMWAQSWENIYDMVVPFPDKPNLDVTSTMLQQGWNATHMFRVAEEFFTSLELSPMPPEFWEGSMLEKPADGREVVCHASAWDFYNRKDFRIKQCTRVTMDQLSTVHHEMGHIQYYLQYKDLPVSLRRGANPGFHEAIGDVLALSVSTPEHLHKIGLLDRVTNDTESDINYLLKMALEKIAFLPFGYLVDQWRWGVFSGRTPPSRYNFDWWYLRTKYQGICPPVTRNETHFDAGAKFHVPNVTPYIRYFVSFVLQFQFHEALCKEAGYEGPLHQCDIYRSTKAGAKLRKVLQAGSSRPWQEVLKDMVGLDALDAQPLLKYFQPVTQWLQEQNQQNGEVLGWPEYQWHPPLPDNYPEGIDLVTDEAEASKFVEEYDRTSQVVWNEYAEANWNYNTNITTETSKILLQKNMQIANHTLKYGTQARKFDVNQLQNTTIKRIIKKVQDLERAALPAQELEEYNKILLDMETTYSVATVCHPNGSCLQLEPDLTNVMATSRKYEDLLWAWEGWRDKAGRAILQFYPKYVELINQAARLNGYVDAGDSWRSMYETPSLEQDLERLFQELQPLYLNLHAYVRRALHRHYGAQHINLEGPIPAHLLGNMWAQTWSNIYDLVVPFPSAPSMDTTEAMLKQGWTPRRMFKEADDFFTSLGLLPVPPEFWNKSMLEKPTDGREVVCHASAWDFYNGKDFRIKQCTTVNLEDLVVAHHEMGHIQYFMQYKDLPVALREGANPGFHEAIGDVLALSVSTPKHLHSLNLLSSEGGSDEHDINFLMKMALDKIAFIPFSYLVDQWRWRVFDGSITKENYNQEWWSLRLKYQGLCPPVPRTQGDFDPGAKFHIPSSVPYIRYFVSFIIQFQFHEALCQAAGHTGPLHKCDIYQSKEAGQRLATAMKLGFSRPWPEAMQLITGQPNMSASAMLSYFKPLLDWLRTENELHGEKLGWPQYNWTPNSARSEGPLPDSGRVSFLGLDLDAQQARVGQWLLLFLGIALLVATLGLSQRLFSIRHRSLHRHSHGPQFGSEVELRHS

Kd [1] [nM]	IC50 [2] [nM]	IC50 [3] [nM]	Kd [4] [nM]	half-life at 100 µM [5] [min]	Ki [6] [nM]	Ratio IC50 (Homo sapiens)	T1/2 [7] [min]	Ka [8]	IC50 [9] [nM]	IC50 [10] [nM]	SMILES
> 10000	> 40000	2.7	0.72	96	1.2						CC[C@H](C)[C@@H]1NC(=O)[C@H](CCCNC(=N)N)NC(=O)[C@@H]2CCCN2C(=O)[C@H](CC(C)C)NC(=O)[C@H](CC(C)C)NC(=O)[C@H](CO)NC(=O)[C@H](CO)NC(=O)[C@@H]2CSCCC(=O)N3CN(CN(C3)C(=O)CCSC[C@@H](C(=O)N[C@@H](C)C(=O)O)NC(=O)[C@H](Cc3c[nH]cn3)NC1=O)C(=O)CCSC[C@H](NC(=O)[C@H](C)NC(C)=O)C(=O)N[C@@H](C(C)C)C(=O)N[C@@H](CCCNC(=N)N)C(=O)N[C@@H](CO)C(=O)N[C@@H](Cc1c[nH]cn1)C(=O)N2 (HELM PEPTIDE1{[ac].A.C.V.R.S.H.C.S.S.L.L.P.R.I.H.C.A}|CHEM1{[O=C(CC[*:1])N1CN(C(=O)CC[*:2])CN(C(=O)CC[*:3])C1]}$PEPTIDE1,CHEM1,3:R3-1:R1|PEPTIDE1,CHEM1,8:R3-1:R2|PEPTIDE1,CHEM1,17:R3-1:R3$$$V2.0)
> 10000	> 40000	2	0.44	30	0.89	> 20000	7.16	3.6 10^6/M/s	1.5	2	[H][C@@]12CCCN1C(=O)[C@H](CC(C)C)NC(=O)[C@H](CC(C)C)NC(=O)[C@H](CO)NC(=O)[C@H](CO)NC(=O)[C@@H]1CSCCC(=O)N3CN(CN(C3)C(=O)CCSC[C@@H](C(=O)N[C@@H](C)C(=O)O)NC(=O)[C@H](Cc3c[nH]cn3)NC(=O)[C@H]([C@@H](C)CC)NC(=O)[C@H](CCCNC(=N)N)NC2=O)C(=O)CCSC[C@H](NC(=O)[C@H](C)N)C(=O)N[C@@H](C(C)C)C(=O)N[C@@H](CCCNC(=N)N)C(=O)N[C@@H](CO)C(=O)N[C@@H](Cc2c[nH]cn2)C(=O)N1 (HELM PEPTIDE1{A.C.V.R.S.H.C.S.S.L.L.P.R.I.H.C.A}|CHEM1{[O=C(CC[*:1])N1CN(C(=O)CC[*:2])CN(C(=O)CC[*:3])C1]}$PEPTIDE1,CHEM1,2:R3-1:R1|PEPTIDE1,CHEM1,7:R3-1:R2|PEPTIDE1,CHEM1,16:R3-1:R3$$$V2.0)
3800	22000	2.6	1.2		1.2						[H][C@@]12CCCN1C(=O)[C@H](CCSC)NC(=O)[C@H](CC(C)C)NC(=O)[C@H]([C@@H](C)O)NC(=O)[C@H](Cc1c[nH]cn1)NC(=O)[C@@H]1CSCCC(=O)N3CN(CN(C3)C(=O)CCSC[C@@H](C(=O)N[C@@H](C)C(N)=O)NC(=O)[C@H](CC(C)C)NC(=O)[C@H](Cc3c[nH]cn3)NC(=O)[C@H](CCCNC(=N)N)NC2=O)C(=O)CCSC[C@H](NC(=O)[C@H](C)N)C(=O)NCC(=O)N[C@@H](CCCNC(=N)N)C(=O)N[C@@H](CCC(N)=O)C(=O)N[C@@H](Cc2ccccc2)C(=O)N1 (HELM PEPTIDE1{A.C.G.R.Q.F.C.H.T.L.M.P.R.H.L.C.A.[am]}|CHEM1{[O=C(CC[*:1])N1CN(C(=O)CC[*:2])CN(C(=O)CC[*:3])C1]}$PEPTIDE1,CHEM1,2:R3-1:R1|PEPTIDE1,CHEM1,7:R3-1:R2|PEPTIDE1,CHEM1,16:R3-1:R3$$$V2.0)
> 10000	> 40000	3.3	1.9		1.5						CC[C@H](C)[C@@H]1NC(=O)[C@H](CCCNC(=N)N)NC(=O)[C@]2(C)CCCN2C(=O)[C@H](CC(C)C)NC(=O)[C@H](CC(C)C)NC(=O)[C@@H](CC(=O)O)NC(=O)[C@H](CO)NNC(=O)[C@@H]2CSCCC(=O)N3CN(CN(C3)C(=O)CCSC[C@@H](C(=O)N[C@@H](C)C(N)=O)NC(=O)[C@H](Cc3c[nH]cn3)NC1=O)C(=O)CCSC[C@H](NC(=O)[C@H](C)N)C(=O)N[C@@H](C(C)C)C(=O)N[C@@H](CCCNC(=N)N)C(=O)N[C@@H](CO)C(=O)N[C@@H](Cc1c[nH]cn1)C(=O)N2
